Test results: ChEMBL document CHEMBL3124940, “Design, synthesis and biological evaluation of D-ring opened galantamine analogs as multifunctional anti-Alzheimer agents” (Eur J Med Chem, 2014)
Active and inactive are the calls of the source. The rule behind the calls is not given here.

Experiments:
[1] = target: Amyloid-beta precursor protein (Homo sapiens) (UniProt P05067); assay: Inhibition of amyloid beta (1 to 42) aggregation (unknown origin) at 5 uM after 1 hr by thioflavin T fluorescence assay
Procedure, shortened: (§1)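 Aβ42 stock (200 µM in DMSO) centrifuged 12,000 rpm for 10 min; supernatant used. Compound (2 µL of 0.2–4.0 mM DMSO stock) and 2 µL Aβ42 stock added to 76 µL PBS pH 7.4, incubated 1 h at room temperature. 80 µL of 5 µM ThT in 50 mM glycine-NaOH pH 8.5 then added; fluorescence read at excitation 430 nm, emission 488 nm.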

[2] = target: Amyloid-beta precursor protein (Homo sapiens) (UniProt P05067); assay: Inhibition of amyloid beta (1 to 42) aggregation (unknown origin) after 1 hr by thioflavin T fluorescence assay; procedure, shortened: as §1

Sequence of Amyloid-beta precursor protein (Homo sapiens) (P05067 whole entry): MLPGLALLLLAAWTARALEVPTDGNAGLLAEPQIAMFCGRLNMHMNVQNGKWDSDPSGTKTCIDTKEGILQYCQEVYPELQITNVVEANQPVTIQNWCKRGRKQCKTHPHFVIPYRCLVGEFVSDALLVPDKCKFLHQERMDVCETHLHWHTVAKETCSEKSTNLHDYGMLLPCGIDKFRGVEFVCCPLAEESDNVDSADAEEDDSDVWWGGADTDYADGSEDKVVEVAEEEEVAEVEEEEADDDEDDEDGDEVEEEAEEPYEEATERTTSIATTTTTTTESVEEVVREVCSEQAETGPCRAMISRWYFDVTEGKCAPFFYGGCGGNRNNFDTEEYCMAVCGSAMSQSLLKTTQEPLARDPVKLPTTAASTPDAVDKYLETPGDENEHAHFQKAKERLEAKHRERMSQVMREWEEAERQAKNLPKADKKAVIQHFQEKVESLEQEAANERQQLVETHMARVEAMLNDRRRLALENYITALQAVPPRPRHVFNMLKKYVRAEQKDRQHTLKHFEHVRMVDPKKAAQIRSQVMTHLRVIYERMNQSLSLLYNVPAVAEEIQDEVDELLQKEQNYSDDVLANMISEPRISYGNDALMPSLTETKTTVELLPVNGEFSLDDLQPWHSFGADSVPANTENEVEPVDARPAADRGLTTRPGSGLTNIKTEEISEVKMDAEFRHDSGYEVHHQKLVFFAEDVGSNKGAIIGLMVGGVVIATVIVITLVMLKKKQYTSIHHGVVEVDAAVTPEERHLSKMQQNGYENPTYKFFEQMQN

inhibition [1]: inactive
inhibition [2]: Dose-dependent effect
SMILES: COc1cc(/C=C/C(=O)CC(=O)/C=C/c2ccc(O)c(OC)c2)ccc1O
